Results collected from several papers.
Protocols differ between the studies behind these lines.
Target: Dual specificity mitogen-activated protein kinase kinase 1 (MAP2K1, Homo sapiens, UniProt Q02750)

| Structure (SMILES) | test | conditions | remaining binding |
| --- | --- | --- | --- |
| COC(=O)Nc1nc2cc(C(=O)c3ccccc3)ccc2[nH]1 | cell-free assay, competition with immobilised ligand | 0.1 µM | 100% |
| O=C(N1CCS(=O)(=O)CC1)N1C[C@H](c2ccc(OC(F)(F)F)cc2)C[C@H](c2nc(C3CC3)no2)C1 | cell-free assay, competition with immobilised ligand | 1 µM | 91% |
| CS(=O)(=O)CCNCc1ccc(-c2ccc3ncnc(Nc4ccc(OCc5cccc(F)c5)c(Cl)c4)c3c2)o1 | cell-free assay, competition with immobilised ligand | 0.1 µM | 95% |
| CN(C)c1ncnc(-c2ccc3nc(Nc4cc(CN5CCN(C(=O)CC(F)(F)F)CC5)ccn4)[nH]c3c2)c1Cl | cell-free assay, competition with immobilised ligand | 1 µM | 78% |
| COc1cc2ncnc(Nc3ccc(F)c(Cl)c3)c2cc1OCCCN1CCOCC1 | cell-free assay, competition with immobilised ligand | 0.1 µM | 100% |
| FC(F)(F)Oc1cccc(-c2cnc3ccc(-c4ccncc4)nn23)c1 | cell-free assay, competition with immobilised ligand | 5 µM | 70% |
| CCN(CC)CCNC(=O)c1c(C)[nH]c(/C=C2\C(=O)Nc3ccc(F)cc32)c1C | cell-free assay, competition with immobilised ligand | 0.1 µM | 51% |
| CC(=O)N1CCC(c2ccc(C(=O)NC(=N)N)cc2C(F)(F)F)CC1 | cell-free assay, competition with immobilised ligand | 1 µM | 97% |
| c1cnn2ncc(-c3ccnc(N4CCC45COC5)n3)c2c1 | binding, competition with immobilised ligand | 1 µM | 69% |
| O=C(NCc1ncc(C(F)(F)F)cc1Cl)c1ccc2c(c1)C1(CCS(=O)(=O)CC1)[C@@H](C1CC1)N2S(=O)(=O)c1ccc(F)cc1 | cell-free assay, competition with immobilised ligand | 1 µM | 91% |
| C[C@@H]1CN(c2ccc3ncc(-c4ccc5[nH]nc(C6CC6)c5c4)n3n2)C[C@H](C)O1 | binding, competition with immobilised ligand | 0.5 µM | 100% |
| COc1ncc2cc3ccccc3nc2c1C#N | cell-free assay, competition with immobilised ligand | 5 µM | 90% |
| CN(c1nccc(-c2cnn3ncccc23)n1)C1CC1 | binding | 1 µM | 100% |
| C[C@H](c1cccc(C#N)c1)n1cc(Cl)cc(C(N)=O)c1=N | cell-free assay, competition with immobilised ligand | 1 µM | 75% |
| CNC(=O)c1cc(Oc2ccc(NC(=O)Nc3ccc(Cl)c(C(F)(F)F)c3)cc2)ccn1 | cell-free assay, competition with immobilised ligand | 10 µM | 99% |
| Cc1cnc(Nc2ccc(C(=O)N3CCC(N4CCCC4)CC3)cc2)nc1-c1cc2ccccc2s1 | binding, competition with immobilised ligand | 1 µM | 25% |

| Structure (SMILES) | test | conditions | remaining binding |
| --- | --- | --- | --- |
| Nc1ncc2c(n1)-c1c([nH]c3ccc(C#CC4CC4)cc13)CCCC2 | binding, competition with immobilised ligand | 1 µM | 100% |
| N#Cc1ccccc1CSc1nnc2c(n1)[nH]c1ccccc12 | binding, competition with immobilised ligand | 10 µM | 95% |
| O=C(NCCCN1CCOCC1)c1ccc(Nc2ncc(Cl)c(-c3ccc(Cl)s3)n2)cc1 | binding, competition with immobilised ligand | 1 µM | 63% |
| CN1CC[C@H](c2c(O)cc(O)c3c(=O)cc(-c4ccccc4Cl)oc23)[C@H](O)C1 | cell-free assay, competition with immobilised ligand | 0.1 µM | 92% |
| COc1cnc(Nc2cccc(S(N)(=O)=O)c2)nc1N1CCN(c2ccccc2)C(=O)C1 | binding, competition with immobilised ligand | 1 µM | 91% |
| O=C(NCC1CCOCC1)c1n[nH]cc1NC(=O)c1c(F)cccc1F | binding, competition with immobilised ligand | 1 µM | 100% |
| O=C(c1ccc(Nc2ncc(Cl)c(-c3cc4ccccc4s3)n2)cc1)N1CCC(N2CCCC2)CC1 | binding, competition with immobilised ligand | 1 µM | 21% |
| CC1=C(C#N)C(c2ccc3c(c2)c(NC(=O)c2ccccc2C)nn3C)C(C#N)=C(C)N1 | cell-free assay, competition with immobilised ligand | 1 µM | 87% |
| Cc1ccc(NC(=O)c2ccc(CN3CCN(C)CC3)cc2)cc1Nc1nccc(-c2cccnc2)n1 | cell-free assay, competition with immobilised ligand | 10 µM | 94% |
| Cc1nc(Cc2cccc(C(F)(F)F)c2)sc1-c1ccc(C(N)=O)nc1 | cell-free assay, competition with immobilised ligand | 1 µM | 100% |
| C[C@@H]1CCN(c2nccc(-c3cnn4ncccc34)n2)C1 | binding, competition with immobilised ligand | 1 µM | 75% |
| CC(C)(C)c1ccc(-c2nc(CBr)nn2-c2cccc(O)c2)cc1 | cell-free assay, competition with immobilised ligand | 10 µM | 83% |
| N[C@@H]1CCN(c2nccc(-c3cnn4ncccc34)n2)C1 | binding | 1 µM | 100% |
| C[C@H](c1ccc(F)cc1)N(Cc1cccc(C(=O)O)c1)C(=O)c1cnc2ccccc2c1 | cell-free assay, competition with immobilised ligand | 1 µM | 100% |
| Cc1c(-c2ccccc2)oc2c(C(=O)OCCN3CCCCC3)cccc2c1=O | cell-free assay, competition with immobilised ligand | 0.1 µM | 94% |
| CN(CCCC(F)(F)F)c1nccc(-c2cnn3ncccc23)n1 | binding, competition with immobilised ligand | 1 µM | 99% |
